Measured values pooled from the literature.
Protocols differ between the studies behind these lines. Converted amounts (≈) assume the structure as drawn.

| Compound | target or system | assay | system | conditions | measurement | result |
| --- | --- | --- | --- | --- | --- | --- |
| Cc1ccc(-c2nc3ccccc3s2)cc1NC(=O)c1cc([N+](=O)[O-])c(N(C)C)cc1Cl | Leishmania mexicana | parasite growth | J774.A1 | intracellular, amastigote | EC50 | > 10000 nM |
| O=c1c(O[C@@H]2O[C@H](CO)[C@@H](O)[C@H](O)[C@H]2O)c(-c2ccc(O)cc2)oc2cc(O)cc(O)c12 | – | tubulin polymerisation, inhibitor | – | 10 µM | inhibition | 21.2% |
| O=C(Nc1cnc(Cl)c(Cl)c1)c1cc([N+](=O)[O-])c(F)cc1F | Leishmania mexicana | parasite growth | J774.A1 | intracellular, amastigote | EC50 | 220 nM |
| CC1(C)CC[C@]2(C)CC[C@]3(C)[C@H]4CC=C5[C@@H](CC[C@H](O)C5(C)C)[C@]4(C)CC[C@@]3(C)[C@@H]2C1 | – | tubulin polymerisation, inhibitor | – | 10 µM | inhibition | 17% |
| O=C(Nc1ccc(Cl)c(Cl)c1)c1cc([N+](=O)[O-])c(F)cc1Cl | Leishmania mexicana | parasite growth | J774.A1 | intracellular, amastigote | EC50 | 950 nM |
| O=C(O)CN1C(=O)/C(=C/c2c3ccccc3c(-c3ccc(N(c4ccccc4)c4ccccc4)cc3)c3ccccc23)NC1=S | Staphylococcus epidermidis | microbial killing, broth dilution | ATCC12228 | – | MBC | > 1000 µg/mL |
| COc1cc(-c2ccc(-c3ccc(C(=N)N)nc3)s2)cc(OC)c1OC | HOP-62 | cell growth or viability, SRB | – | – | GI50 | 2790 nM |
| Nc1ncnc2c1ncn2[C@@H]1O[C@H](CO)[C@@H](O)[C@H]1O | – | tubulin polymerisation, inhibitor | – | 10 µM | inhibition | 17.9% |
| CC1(C)CC[C@]2(NC(=O)N3CCC[C@H]3CO)CC[C@]3(C)C(=CC[C@@H]4[C@@]5(C)CC[C@@H]6OC(C)(C)OC[C@@]6(C)[C@@H]5CC[C@]43C)[C@@H]2C1 | Leishmania mexicana | parasite growth, resazurin | – | 50 µM, amastigote | inhibition | 95.8% |
| O=C(/C=C/c1ccc(O)c(O)c1)O[C@@H]1C[C@](O)(C(=O)O)C[C@@H](O)[C@H]1O | – | tubulin polymerisation, inhibitor | – | 10 µM | inhibition | 30.9% |
| C[C@@H]1O[C@@H](C[C@@H]2OC[C@@]3(C)[C@@H]4CC[C@]5(C)[C@H](CC=C6[C@@H]7CC(C)(C)CC[C@]7(C(=O)O)CC[C@]65C)[C@@]4(C)CC[C@@H]3O2)[C@@H](O)[C@H](O)[C@@H]1O | Leishmania mexicana | parasite growth, resazurin | – | 50 µM, amastigote | inhibition | 99.2% |
| O=C(O)CN1C(=O)/C(=C/c2ccc(-c3ccc(N(c4ccccc4)c4ccccc4)cc3)c3ccccc23)NC1=S | Staphylococcus epidermidis | microbial killing, broth dilution | ATCC12228 | – | MBC | > 1000 µg/mL |
| CC1(C)CC[C@]2(C(=O)OCc3ccccc3[N+](=O)[O-])CC[C@]3(C)C(=CC[C@@H]4[C@@]5(C)CC[C@H](O)[C@@](C)(CO)[C@@H]5CC[C@]43C)[C@@H]2C1 | Leishmania mexicana | parasite growth, resazurin | – | 50 µM, amastigote | inhibition | 100% |
| O=C1NC(=S)N/C1=C\c1ccc(-c2ccc(N(c3ccccc3)c3ccccc3)cc2)cc1 | Staphylococcus epidermidis | microbial killing, broth dilution | ATCC12228 | – | MBC | > 1000 µg/mL |
| CC1(C)CC[C@]2(NC(=O)N[C@H]3C(O)O[C@H](CO)[C@@H](O)[C@@H]3O)CC[C@]3(C)C(=CC[C@@H]4[C@@]5(C)CC[C@@H]6OC(C)(C)OC[C@@]6(C)[C@@H]5CC[C@]43C)[C@@H]2C1 (stereo partly drawn) | Leishmania mexicana | parasite growth, resazurin | – | 50 µM, amastigote | inhibition | 97.2% |
| O=c1ccc2cc3ccoc3cc2o1 | – | tubulin polymerisation, inhibitor | – | 10 µM | inhibition | 30.1% |
| O=C(O)CN1C(=O)/C(=C/c2ccc(-c3ccc(N(c4ccccc4)c4ccccc4)cc3)c3ccccc23)SC1=S | Staphylococcus epidermidis | microbial growth, broth dilution | ATCC12228 | – | MIC | 500 µg/mL (≈ 873 µM) |
| O=Cc1ccc(CO)o1 | – | tubulin polymerisation, inhibitor | – | 10 µM | inhibition | 13.4% |
| CC1(C)CC[C@]2(C(=O)OCN3C(=O)c4ccccc4C3=O)CC[C@]3(C)C(=CC[C@@H]4[C@@]5(C)CC[C@H](O)[C@@](C)(CO)[C@@H]5CC[C@]43C)[C@@H]2C1 | Leishmania mexicana | parasite growth, resazurin | – | 50 µM, amastigote | inhibition | 98.6% |
| O=C1NC(=S)S/C1=C\c1ccc(-c2ccc(N(c3ccccc3)c3ccccc3)cc2)cc1 | Staphylococcus epidermidis | microbial growth, broth dilution | ATCC12228 | – | MIC | 125 µg/mL (≈ 269 µM) |
| CC(=O)N1CCN(C(=O)N[C@]23CCC(C)(C)C[C@H]2C2=CC[C@@H]4[C@@]5(C)CC[C@@H]6OC(C)(C)OC[C@@]6(C)[C@@H]5CC[C@@]4(C)[C@]2(C)CC3)CC1 | Leishmania mexicana | parasite growth, resazurin | – | 50 µM, amastigote | inhibition | 100% |
| O=C1NC(=S)S/C1=C\c1c2ccccc2c(-c2ccc(N(c3ccccc3)c3ccccc3)cc2)c2ccccc12 | Staphylococcus epidermidis | microbial growth, broth dilution | ATCC12228 | – | MIC | > 1000 µg/mL |
| CC1(C)CC[C@]2(CO)CC[C@]3(C)C(=CC[C@@H]4[C@@]5(C)CC[C@@H]6O[C@H]([C@H](O)[C@@H](O)[C@H](O)[C@H](O)CO)OC[C@@]6(C)[C@@H]5CC[C@]43C)[C@@H]2C1 | Leishmania mexicana | parasite growth, resazurin | – | 50 µM, amastigote | inhibition | 99.1% |
| O=c1c(O)c(-c2ccc(O)cc2)oc2cc(O)cc(O)c12 | – | tubulin polymerisation, inhibitor | – | 10 µM | inhibition | 15% |
